Test [1] has as its target Serine/threonine-protein kinase 38-like (Homo sapiens) (UniProt Q9Y2H1). The test can be described thus: Inhibition of human recombinant NDR2 at 40 nM in presence of ATP by radiometric assay relative to control.
Test [2] addresses T1, Eukaryotic translation initiation factor 2-alpha kinase 3 (Homo sapiens) (UniProt Q9NZJ5).
T1 sequence (whole entry): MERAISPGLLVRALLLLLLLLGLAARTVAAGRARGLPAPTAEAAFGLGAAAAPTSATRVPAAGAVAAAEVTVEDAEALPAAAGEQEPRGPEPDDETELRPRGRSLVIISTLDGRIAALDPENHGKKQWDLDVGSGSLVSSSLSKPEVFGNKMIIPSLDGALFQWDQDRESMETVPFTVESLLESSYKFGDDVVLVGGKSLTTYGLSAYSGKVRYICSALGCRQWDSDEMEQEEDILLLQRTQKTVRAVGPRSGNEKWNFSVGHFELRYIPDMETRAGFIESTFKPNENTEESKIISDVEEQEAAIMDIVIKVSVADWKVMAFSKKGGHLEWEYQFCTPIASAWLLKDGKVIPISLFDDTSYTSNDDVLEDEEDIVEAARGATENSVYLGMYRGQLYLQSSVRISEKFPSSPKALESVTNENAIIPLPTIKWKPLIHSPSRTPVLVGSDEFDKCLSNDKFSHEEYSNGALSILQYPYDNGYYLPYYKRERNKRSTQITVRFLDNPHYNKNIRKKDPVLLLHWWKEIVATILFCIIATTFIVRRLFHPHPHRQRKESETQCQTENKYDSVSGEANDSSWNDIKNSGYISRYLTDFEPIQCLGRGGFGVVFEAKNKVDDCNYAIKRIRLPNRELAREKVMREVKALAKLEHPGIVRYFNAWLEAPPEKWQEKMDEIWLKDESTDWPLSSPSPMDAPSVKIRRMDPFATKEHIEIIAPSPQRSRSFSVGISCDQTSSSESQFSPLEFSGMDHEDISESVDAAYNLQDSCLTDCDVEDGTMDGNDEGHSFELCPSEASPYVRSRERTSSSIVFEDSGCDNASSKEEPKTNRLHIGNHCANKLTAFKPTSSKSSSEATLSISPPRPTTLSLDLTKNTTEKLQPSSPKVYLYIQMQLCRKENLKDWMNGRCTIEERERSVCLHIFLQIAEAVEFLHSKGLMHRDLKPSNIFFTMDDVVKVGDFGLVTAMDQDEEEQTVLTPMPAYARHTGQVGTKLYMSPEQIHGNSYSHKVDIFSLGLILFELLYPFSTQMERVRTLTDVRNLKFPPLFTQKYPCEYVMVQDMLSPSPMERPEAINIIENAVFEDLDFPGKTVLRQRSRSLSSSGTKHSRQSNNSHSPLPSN
Description: Inhibition of human recombinant PEK at 500 nM related to control ULK1.

The target of test [3] is T2, Cytoplasmic tyrosine-protein kinase BMX (Homo sapiens) (UniProt P51813).
T2 sequence (whole entry): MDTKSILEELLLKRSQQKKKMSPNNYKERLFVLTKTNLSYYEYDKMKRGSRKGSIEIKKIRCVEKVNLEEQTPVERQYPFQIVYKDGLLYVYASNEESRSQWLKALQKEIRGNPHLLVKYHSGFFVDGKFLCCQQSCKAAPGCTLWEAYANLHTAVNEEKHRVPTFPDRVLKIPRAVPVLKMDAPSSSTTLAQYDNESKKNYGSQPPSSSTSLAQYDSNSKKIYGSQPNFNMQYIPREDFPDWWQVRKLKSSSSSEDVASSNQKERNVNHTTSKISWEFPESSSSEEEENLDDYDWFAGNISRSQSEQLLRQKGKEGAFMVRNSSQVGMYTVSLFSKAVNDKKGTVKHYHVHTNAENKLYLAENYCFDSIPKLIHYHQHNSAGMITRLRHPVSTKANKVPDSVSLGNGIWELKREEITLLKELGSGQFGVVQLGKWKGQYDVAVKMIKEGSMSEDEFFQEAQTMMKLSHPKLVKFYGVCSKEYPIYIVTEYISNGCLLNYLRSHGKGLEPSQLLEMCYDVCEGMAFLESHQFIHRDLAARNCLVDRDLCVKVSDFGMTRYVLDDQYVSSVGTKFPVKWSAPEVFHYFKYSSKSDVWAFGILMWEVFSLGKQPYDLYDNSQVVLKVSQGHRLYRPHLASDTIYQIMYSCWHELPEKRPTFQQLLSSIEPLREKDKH
The test can be described thus: Inhibition of human recombinant BMX at 15 nM in presence of ATP by radiometric assay relative to control. Summed up: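 Part of a radiometric in vitro activity panel of 327 recombinant human kinases. Each kinase was tested in duplicate at one inhibitor concentration. Activity remaining was expressed as a percentage of the vehicle control, and percent inhibition was taken as 100 minus that value.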

Test [4] concerns the target T3, Ephrin type-B receptor 3 (Homo sapiens) (UniProt P54753).
T3 sequence (whole entry): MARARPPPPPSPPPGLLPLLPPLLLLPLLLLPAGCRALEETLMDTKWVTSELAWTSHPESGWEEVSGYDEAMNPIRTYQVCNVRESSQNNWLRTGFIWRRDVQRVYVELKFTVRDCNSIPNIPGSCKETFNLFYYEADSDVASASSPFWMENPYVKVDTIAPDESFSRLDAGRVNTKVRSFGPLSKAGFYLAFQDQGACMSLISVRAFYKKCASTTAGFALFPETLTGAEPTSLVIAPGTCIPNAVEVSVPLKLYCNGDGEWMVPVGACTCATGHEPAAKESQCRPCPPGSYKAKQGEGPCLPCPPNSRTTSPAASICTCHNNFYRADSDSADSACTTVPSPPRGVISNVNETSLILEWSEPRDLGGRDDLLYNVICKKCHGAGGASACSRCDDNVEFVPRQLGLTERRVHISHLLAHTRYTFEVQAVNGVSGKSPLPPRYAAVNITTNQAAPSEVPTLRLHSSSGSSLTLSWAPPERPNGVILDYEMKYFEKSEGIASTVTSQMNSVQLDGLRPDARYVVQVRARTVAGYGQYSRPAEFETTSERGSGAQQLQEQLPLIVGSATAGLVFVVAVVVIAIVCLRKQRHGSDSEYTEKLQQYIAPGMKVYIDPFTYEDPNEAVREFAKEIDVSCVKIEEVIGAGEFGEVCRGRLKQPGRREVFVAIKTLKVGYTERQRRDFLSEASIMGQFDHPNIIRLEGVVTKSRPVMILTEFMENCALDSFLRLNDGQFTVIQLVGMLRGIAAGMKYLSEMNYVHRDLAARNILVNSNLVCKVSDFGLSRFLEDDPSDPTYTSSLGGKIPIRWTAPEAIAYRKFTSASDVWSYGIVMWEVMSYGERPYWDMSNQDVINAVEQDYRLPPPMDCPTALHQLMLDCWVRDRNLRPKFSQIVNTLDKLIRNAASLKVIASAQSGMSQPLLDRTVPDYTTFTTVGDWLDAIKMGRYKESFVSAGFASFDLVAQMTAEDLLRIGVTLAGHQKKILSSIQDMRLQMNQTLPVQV
The test can be described thus: Inhibition of human recombinant EphB3 at 15 nM in presence of ATP by radiometric assay relative to control.

The target of test [5] is Calcium/calmodulin-dependent protein kinase type 1 (Homo sapiens) (UniProt Q14012). The test can be described thus: Inhibition of human recombinant CaMK1a at 15 nM related to control ULK1.
Sequence of Calcium/calmodulin-dependent protein kinase type 1 (Homo sapiens) (Q14012 whole entry, looked up): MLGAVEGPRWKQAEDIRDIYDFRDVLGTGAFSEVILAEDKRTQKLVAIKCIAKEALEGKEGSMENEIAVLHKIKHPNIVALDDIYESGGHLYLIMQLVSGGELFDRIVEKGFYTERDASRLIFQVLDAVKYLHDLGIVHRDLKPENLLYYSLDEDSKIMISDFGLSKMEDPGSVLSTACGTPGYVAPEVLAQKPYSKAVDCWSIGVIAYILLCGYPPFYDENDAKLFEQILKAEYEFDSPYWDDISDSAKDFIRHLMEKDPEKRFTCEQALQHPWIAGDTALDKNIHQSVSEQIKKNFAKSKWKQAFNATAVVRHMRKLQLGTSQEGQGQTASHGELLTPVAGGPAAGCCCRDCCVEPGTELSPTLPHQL

SMILES strings stand for the structures.

Sequence of Serine/threonine-protein kinase 38-like (Homo sapiens) (Q9Y2H1 2-464 limits assumed): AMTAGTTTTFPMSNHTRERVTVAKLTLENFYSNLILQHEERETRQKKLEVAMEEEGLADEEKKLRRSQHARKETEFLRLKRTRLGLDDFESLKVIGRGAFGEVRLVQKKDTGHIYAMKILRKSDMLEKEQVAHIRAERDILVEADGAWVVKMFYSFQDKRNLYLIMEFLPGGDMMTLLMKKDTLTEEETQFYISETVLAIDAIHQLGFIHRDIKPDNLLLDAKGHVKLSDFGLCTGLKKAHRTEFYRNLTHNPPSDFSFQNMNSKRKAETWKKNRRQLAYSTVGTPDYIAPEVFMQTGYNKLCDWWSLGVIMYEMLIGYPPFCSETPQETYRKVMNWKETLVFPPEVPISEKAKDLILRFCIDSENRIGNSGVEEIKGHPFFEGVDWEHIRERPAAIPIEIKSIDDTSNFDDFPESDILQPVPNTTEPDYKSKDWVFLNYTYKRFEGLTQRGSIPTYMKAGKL

As for `O=C(N[C@@H](C1CC1)C(F)(F)F)c1cc(-c2cnn3cc(-c4ccc(F)cc4)cnc23)cs1`, the inhibition in test [1] was 0%.

Regarding `CNC(=O)c1ccccc1Oc1nc(Nc2cc(OC)c(OC)c(OC)c2)ncc1Br`, in test [2], the fold change (FC) was 0.

Turning to `CC(C)[C@H](NC(=O)c1cc(-c2cnn3cc(-c4ccc(OCCN5CCCCC5)cc4)cnc23)cs1)C(F)(F)F`, the inhibition in test [3] turned out to be 6%; in test [4], 0%. Moreover, the fold change (FC) in test [5] was 0.08.

By inhibition is commonly meant the change of the read-out against control, counted positive when it falls.

Source of the values: ChEMBL document CHEMBL5653631, “A Potent and Selective ULK1 Inhibitor Suppresses Autophagy and Sensitizes Cancer Cells to Nutrient Stress” (iScience, 2018).
